Data set [1] deals with Voltage-gated inwardly rectifying potassium channel KCNH2 (Homo sapiens, UniProt Q12809). The data set can be described thus: Displacement of [3H]dofetilide from HEK cells expressing hERG voltage dependent IKr potassium channel Kv11.1.
The target of data set [2] is T1, Adrenergic receptor alpha-1 (Rattus norvegicus, UniProt P15823+P23944+P43140).
T1 sequence (P15823 whole entry): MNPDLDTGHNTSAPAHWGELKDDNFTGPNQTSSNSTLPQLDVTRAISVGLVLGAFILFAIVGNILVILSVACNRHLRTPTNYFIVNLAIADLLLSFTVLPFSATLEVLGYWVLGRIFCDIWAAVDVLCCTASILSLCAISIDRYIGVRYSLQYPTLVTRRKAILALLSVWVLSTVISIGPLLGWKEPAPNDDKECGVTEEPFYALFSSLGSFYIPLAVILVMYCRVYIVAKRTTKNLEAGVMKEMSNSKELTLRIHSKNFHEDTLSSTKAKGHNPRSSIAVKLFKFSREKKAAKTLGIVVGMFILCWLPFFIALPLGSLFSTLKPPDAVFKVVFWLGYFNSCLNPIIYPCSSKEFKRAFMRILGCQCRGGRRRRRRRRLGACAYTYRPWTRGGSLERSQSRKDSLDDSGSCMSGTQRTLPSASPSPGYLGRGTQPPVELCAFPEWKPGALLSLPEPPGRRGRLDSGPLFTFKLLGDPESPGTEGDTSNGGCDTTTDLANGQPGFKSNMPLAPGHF
T1 sequence (P23944 whole entry): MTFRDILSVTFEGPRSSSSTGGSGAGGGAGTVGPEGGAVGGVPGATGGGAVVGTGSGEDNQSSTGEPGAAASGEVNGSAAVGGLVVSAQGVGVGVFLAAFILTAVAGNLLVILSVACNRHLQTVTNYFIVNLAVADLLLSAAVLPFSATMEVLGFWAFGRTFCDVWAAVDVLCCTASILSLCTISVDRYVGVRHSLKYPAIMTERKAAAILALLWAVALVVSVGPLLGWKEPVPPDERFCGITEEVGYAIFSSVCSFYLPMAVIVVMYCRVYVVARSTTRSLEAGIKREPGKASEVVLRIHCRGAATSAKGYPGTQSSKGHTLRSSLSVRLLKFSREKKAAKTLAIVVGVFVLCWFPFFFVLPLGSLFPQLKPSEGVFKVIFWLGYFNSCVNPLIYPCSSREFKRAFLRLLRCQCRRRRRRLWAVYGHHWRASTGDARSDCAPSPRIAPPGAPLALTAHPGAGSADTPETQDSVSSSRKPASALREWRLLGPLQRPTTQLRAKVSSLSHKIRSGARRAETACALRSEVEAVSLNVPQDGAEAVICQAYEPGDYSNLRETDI
T1 sequence (P43140 whole entry): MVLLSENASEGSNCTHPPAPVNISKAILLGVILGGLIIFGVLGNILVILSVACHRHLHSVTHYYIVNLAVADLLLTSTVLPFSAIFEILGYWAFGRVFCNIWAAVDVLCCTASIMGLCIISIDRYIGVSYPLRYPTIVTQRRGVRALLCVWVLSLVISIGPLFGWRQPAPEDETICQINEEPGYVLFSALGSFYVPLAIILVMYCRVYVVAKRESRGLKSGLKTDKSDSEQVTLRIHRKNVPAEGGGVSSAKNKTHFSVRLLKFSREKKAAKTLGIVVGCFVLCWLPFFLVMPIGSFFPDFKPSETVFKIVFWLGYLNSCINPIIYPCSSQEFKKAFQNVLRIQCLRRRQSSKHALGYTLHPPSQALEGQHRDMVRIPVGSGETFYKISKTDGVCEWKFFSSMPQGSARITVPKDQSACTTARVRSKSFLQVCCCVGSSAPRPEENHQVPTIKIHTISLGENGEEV
The data set can be described thus: Ability to displace [3H]-prazosin binding to rat cortical membranes expressing Alpha-1 adrenergic receptors.

Data set [3] concerns the target 5-hydroxytryptamine receptor 2A (Homo sapiens, UniProt P28223). The data set can be described thus: Ability to displace [3H]ketanserin binding to human 5-hydroxytryptamine 2A receptor stably expressed in CHO cells. Type of data set: cell-based. Summed up: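 Membranes from CHO cells stably expressing human 5-HT2A, homogenized in 50 mM Tris-HCl pH 7.5, at 2 mg wet weight/mL. Ki from nonlinear least-squares regression, geometric mean of at least three determinations.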

For the next data set, the target named is D(2) dopamine receptor (Homo sapiens, UniProt P14416). The data set can be described thus: Ability to displace [3H]spiperone binding to CHO cells stably expressing dopamine receptor D2. The class given is cell-based.
Sequence of D(2) dopamine receptor (P14416 whole entry): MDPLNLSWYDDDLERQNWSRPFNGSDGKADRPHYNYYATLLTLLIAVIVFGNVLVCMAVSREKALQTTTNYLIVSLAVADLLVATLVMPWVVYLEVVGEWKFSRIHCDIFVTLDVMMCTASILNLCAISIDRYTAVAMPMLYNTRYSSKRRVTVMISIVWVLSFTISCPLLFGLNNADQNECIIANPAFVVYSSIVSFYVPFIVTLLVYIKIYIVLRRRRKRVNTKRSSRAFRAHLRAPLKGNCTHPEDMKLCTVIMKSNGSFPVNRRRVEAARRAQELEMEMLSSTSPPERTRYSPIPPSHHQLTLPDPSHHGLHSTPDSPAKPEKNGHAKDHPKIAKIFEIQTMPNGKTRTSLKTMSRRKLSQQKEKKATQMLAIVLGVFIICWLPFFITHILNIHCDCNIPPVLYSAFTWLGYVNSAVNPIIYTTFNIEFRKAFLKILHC
The target in data set [4] is T2, 5-hydroxytryptamine receptor 2C (Homo sapiens, UniProt P28335).
T2 sequence (P28335 whole entry): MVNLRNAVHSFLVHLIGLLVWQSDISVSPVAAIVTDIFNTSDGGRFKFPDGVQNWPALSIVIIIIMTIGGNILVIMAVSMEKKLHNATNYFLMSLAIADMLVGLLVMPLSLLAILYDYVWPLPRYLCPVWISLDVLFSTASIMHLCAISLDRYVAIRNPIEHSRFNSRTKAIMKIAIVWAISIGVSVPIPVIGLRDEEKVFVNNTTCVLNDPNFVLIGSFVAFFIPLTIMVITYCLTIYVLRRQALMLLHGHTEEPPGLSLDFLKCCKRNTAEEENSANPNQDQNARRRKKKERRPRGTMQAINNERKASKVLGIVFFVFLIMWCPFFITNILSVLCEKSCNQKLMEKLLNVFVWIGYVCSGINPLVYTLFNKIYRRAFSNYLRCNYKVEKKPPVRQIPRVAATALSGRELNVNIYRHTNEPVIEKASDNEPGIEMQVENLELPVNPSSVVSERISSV
The data set can be described thus: Ability to displace [3H]mesulergine binding to human 5-hydroxytryptamine 2C receptor stably expressed in CHO cells. Type of data set: cell-based.

Data set [5] in a line: Area under the concentration-time curve for 0-4 hr after 2 mg/kg po in rat. The following applies: in vivo. Type of data set: ADME, organism-based. More on the design: time < 4 hr, dose 2 mg/kg, route oral. In outline:
(§1)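 Male Sprague-Dawley rats (~300 g) gavaged at 2 mg/kg (5 mL/kg of 0.5% methocel A4C suspension), five rats; one rat culled per time point up to 4 h for blood. Samples get internal standard and are extracted into ethyl acetate, then LC-MS single ion recording.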

Data set [6] is described as follows: Maximum blood concentration after oral dosing at 2 mg/kg in rat. The class given is ADME, organism-based. More on the design: dose 2 mg/kg, route oral. Summed up: as §1

SMILES strings stand for the structures. Some results are limits rather than exact numbers.

In general, Ki refers to a dissociation constant, usually derived from enzyme kinetics or from competition with a known ligand. Low values mean a stronger hold on the target, high ones a looser hold on the target. Broadly, the AUC(0-t) is the area under the concentration-time curve up to a stated or last time point. A high value points to more exposure. The term Cmax denotes the maximum level reached in the sampled fluid or tissue.

Sequence of Voltage-gated inwardly rectifying potassium channel KCNH2 (Q12809 whole entry): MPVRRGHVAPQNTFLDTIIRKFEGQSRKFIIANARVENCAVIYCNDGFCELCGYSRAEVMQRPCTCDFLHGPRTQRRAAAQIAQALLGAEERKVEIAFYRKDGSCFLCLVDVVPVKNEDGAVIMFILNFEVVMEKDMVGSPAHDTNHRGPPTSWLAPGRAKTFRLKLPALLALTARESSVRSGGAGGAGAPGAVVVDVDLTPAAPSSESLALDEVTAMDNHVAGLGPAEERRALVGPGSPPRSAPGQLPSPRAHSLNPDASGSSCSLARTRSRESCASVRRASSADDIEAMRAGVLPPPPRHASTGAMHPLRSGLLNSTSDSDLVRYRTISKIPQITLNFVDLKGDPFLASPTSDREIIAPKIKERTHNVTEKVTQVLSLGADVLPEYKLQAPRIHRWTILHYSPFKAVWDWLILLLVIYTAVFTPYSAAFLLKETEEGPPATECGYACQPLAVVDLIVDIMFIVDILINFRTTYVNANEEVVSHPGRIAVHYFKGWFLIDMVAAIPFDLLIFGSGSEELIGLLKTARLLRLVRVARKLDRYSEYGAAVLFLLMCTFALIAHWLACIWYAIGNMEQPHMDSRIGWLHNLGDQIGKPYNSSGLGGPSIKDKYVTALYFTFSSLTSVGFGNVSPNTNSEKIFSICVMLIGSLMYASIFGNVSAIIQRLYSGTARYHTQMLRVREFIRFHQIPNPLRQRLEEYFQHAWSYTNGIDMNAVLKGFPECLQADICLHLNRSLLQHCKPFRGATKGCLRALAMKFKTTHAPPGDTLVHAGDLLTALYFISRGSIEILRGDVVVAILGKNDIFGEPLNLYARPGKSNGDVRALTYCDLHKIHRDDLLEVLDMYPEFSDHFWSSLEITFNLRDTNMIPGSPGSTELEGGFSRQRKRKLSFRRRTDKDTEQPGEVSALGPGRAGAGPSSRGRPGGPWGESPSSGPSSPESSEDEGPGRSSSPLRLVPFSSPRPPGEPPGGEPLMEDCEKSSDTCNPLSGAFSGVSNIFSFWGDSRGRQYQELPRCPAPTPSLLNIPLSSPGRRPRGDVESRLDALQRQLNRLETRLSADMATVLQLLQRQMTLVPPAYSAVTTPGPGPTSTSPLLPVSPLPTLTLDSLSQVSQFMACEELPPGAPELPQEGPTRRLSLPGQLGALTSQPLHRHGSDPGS
Sequence of 5-hydroxytryptamine receptor 2A (P28223 whole entry): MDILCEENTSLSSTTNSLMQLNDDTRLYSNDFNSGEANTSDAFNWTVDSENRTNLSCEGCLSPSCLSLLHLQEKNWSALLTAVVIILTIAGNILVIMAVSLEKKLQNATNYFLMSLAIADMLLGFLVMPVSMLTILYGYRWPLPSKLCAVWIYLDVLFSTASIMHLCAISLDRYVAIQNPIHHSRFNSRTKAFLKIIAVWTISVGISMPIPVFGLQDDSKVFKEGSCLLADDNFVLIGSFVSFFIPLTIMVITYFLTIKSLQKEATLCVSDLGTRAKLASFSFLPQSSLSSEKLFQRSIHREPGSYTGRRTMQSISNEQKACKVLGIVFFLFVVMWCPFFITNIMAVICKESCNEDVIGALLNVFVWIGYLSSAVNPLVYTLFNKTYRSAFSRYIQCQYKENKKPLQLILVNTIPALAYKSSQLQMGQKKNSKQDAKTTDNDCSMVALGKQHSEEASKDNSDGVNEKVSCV

For `Fc1ccc2[nH]c(-c3ccccc3)c([C@@H]3CNCC[C@H]3F)c2c1`, the Ki in data set [1] was > 7000 nM; in data set [2], 210 nM; in data set [3], 4 nM; at D(2) dopamine receptor, > 1600 nM; in data set [4], 500 nM.

As for `Fc1ccc2c([C@@H]3CNCC[C@H]3F)c[nH]c2c1`, in data set [3], affinity was put at a Ki of 70 nM.

For `c1ccc(CCN2CCCC(c3c(-c4ccccc4)[nH]c4ccccc34)C2)cc1` (stereo not given), the Ki came out at 59 nM in data set [3], 500 nM on D(2) dopamine receptor and 2400 nM in data set [4].

With `F[C@@H]1CCNC[C@H]1c1c(-c2ccccc2)[nH]c2cc(Cl)ccc12`, the Ki in data set [2] was 16 nM; in data set [3] it was 2.3 nM; on D(2) dopamine receptor, > 1600 nM.

Take `Fc1ccc2c([C@@H]3CNCC[C@H]3F)c(C3CCCCC3)[nH]c2c1`: the inhibition constant Ki in data set [2] is 21 nM; in data set [3], 0.25 nM; on D(2) dopamine receptor it was > 1600 nM; in data set [4] it was 5 nM.

Take `c1ccc(-c2[nH]c3ccccc3c2C2CCCNC2)cc1` (stereo not given): the inhibitory constant (Ki) in data set [2] was 21 nM; in data set [3], 0.99 nM; at D(2) dopamine receptor, > 1300 nM; in data set [4] it was 89 nM. In data set [5], this compound returned an AUC(0-t) at 4 h of 47 ng·h/mL. In data set [6], the maximum concentration (Cmax) amounted to 26 ng/mL.

With `Fc1cccc2c([C@@H]3CNCC[C@H]3F)c(-c3ccccc3)[nH]c12`, the Ki in data set [2] was 27 nM; in data set [3] it was 0.46 nM; on D(2) dopamine receptor, > 1600 nM; in data set [4], 132 nM.

Regarding `Fc1ccc(-c2[nH]c3cc(F)ccc3c2C2CCCNC2)cc1` (stereo not given), the inhibition constant Ki in data set [1] is 1300 nM; in data set [2] it was 1.1 nM; in data set [3], 0.09 nM; at D(2) dopamine receptor it was 28 nM; in data set [4], 16 nM.

In the case of `Fc1ccc(-c2[nH]c3cc(F)ccc3c2[C@@H]2CNCC[C@H]2F)cc1`, the inhibition constant Ki was 1600 nM in data set [1]; 2.9 nM in data set [2]; 0.12 nM in data set [3]; 900 nM on D(2) dopamine receptor; 19 nM in data set [4]. Also, the AUC(0-t) at 4 h in data set [5] is 350 ng·h/mL. The highest level in data set [6] (Cmax) was 149 ng/mL.

Take `O=C(Nc1ccccc1)c1[nH]c2cc(F)ccc2c1[C@@H]1CNCC[C@H]1F`: the Ki in data set [2] was 3.9 nM; in data set [3], 0.09 nM; on D(2) dopamine receptor, > 1600 nM; in data set [4] it was 48 nM. The compound also registered an AUC(0-t) at 4 h in data set [5] of 8 ng·h/mL. For the same compound, in data set [6], the Cmax was 3 ng/mL.

Take `c1ccc(CN2CCCC(c3c(-c4ccccc4)[nH]c4ccccc34)C2)cc1` (stereo not given): the Ki in data set [2] came out at 47 nM; in data set [3] it was 20 nM; on D(2) dopamine receptor it was 1600 nM; in data set [4], 2000 nM.

For the compound `c1ccc(-c2[nH]c3ccccc3c2C2CCNCC2)cc1`, the inhibition constant Ki was 5700 nM in data set [1], 2100 nM in data set [2], > 1600 nM at D(2) dopamine receptor and 400 nM in data set [4].

Regarding `Fc1ccc2c([C@@H]3CNCC[C@H]3F)c(-c3ccsc3)[nH]c2c1`, the Ki in data set [1] came out at 1500 nM; in data set [2], 2.8 nM; in data set [3], 0.11 nM; on D(2) dopamine receptor, 1600 nM; in data set [4], 50 nM.

On to `CN1CCN(C)C(c2c(-c3ccccc3)[nH]c3ccccc23)C1` (stereo not given), for which the Ki in data set [3] was 320 nM; on D(2) dopamine receptor it was > 1600 nM.

In the case of `F[C@@H]1CCNC[C@H]1c1c(-c2ccccc2)[nH]c2ccc(Cl)cc12`, the Ki in data set [2] is 40 nM; in data set [3], 10.2 nM; at D(2) dopamine receptor, > 1600 nM.

Consider `F[C@H]1CCNC[C@@H]1c1c(-c2ccccc2)[nH]c2ccccc12`, for which the values for the inhibition constant (Ki) (in data set [3]; at D(2) dopamine receptor) were 220 nM and > 1700 nM, respectively.

In the case of `F[C@@H]1CCNC[C@H]1c1c(-c2ccccc2)[nH]c2c(Cl)cccc12`, the Ki in data set [2] was 6.7 nM; in data set [3], 0.69 nM; on D(2) dopamine receptor it was > 1600 nM; in data set [4], 154 nM.

Take `Fc1ccc2c([C@@H]3CNCC[C@H]3F)c(-c3cccc4ccccc34)[nH]c2c1`: the Ki in data set [1] amounted to 110 nM; in data set [2] it was 8.5 nM; in data set [3], 0.34 nM; at D(2) dopamine receptor, 1400 nM.

As to `Fc1ccc2c([C@@H]3CNCC[C@H]3F)c(-c3cccnc3)[nH]c2c1`, the Ki is 7.3 nM in data set [2], 0.35 nM in data set [3], > 1600 nM at D(2) dopamine receptor and 85 nM in data set [4].

For the compound `Fc1ccc2c([C@@H]3CNCC[C@H]3F)c(-c3ccoc3)[nH]c2c1`, the figures for the Ki (in data set [2]; in data set [3]; on D(2) dopamine receptor) were 3.6 nM, 0.54 nM and > 1600 nM, respectively.

On to `c1ccc(-c2[nH]c3ccccc3c2C2CNCCO2)cc1` (stereo not given), for which the inhibition constant (Ki) in data set [3] worked out at 18 nM; on D(2) dopamine receptor it was 1600 nM.

`CN1CCCCC1c1c(-c2ccccc2)[nH]c2ccccc12` (stereo not given): the inhibition constant Ki in data set [2] is 99 nM; in data set [3] it was 14 nM; at D(2) dopamine receptor, > 1700 nM; in data set [4] it was 2000 nM.

For `CN1CCCC(c2c(-c3ccccc3)[nH]c3ccccc23)C1` (stereo not given), the Ki in data set [1] came out at 9600 nM; in data set [2], 30 nM; in data set [3], 4.7 nM; at D(2) dopamine receptor it was 28 nM; in data set [4], 150 nM.

Take `Fc1ccc2c([C@@H]3CNCC[C@H]3F)c(-c3ccc4ccccc4c3)[nH]c2c1`: the Ki in data set [1] was determined as 500 nM; in data set [2], 2.1 nM; in data set [3], 0.23 nM; at D(2) dopamine receptor it was 500 nM.

As to `O[C@@H]1CCNC[C@H]1c1c(-c2ccccc2)[nH]c2ccccc12`, the inhibition constant Ki in data set [3] was 3.3 nM; at D(2) dopamine receptor it was > 1600 nM.

As for `O=C1NCCN1CCN1CCCC(c2c(-c3ccccc3)[nH]c3ccccc23)C1` (stereo not given), the Ki in data set [3] is 26 nM; at D(2) dopamine receptor, > 1300 nM; in data set [4], 2500 nM. Further, in data set [5], the exposure AUC(0-t) at 4 h came out at 217 ng·h/mL. For the same compound, in data set [6], the Cmax is 85 ng/mL.

As for `COC(=O)c1[nH]c2cc(F)ccc2c1[C@@H]1CNCC[C@H]1F`, the Ki is 7.3 nM in data set [2], 10.4 nM in data set [3], > 1600 nM on D(2) dopamine receptor and > 2000 nM in data set [4].

The record behind these values is ChEMBL document CHEMBL1134475, “3-(4-Fluoropiperidin-3-yl)-2-phenylindoles as high affinity, selective, and orally bioavailable h5-HT(2A) receptor antagonists” (J Med Chem, 2001).
